What was measured:
CYP1A2 [1] = experiment: Induction of CYP1A2 mRNA expression in human hepatocytes at 10 uM relative to control; assay type: ADME, cell-based, Hepatocyte; details: read-out: FC
CYP1A2 [2] = experiment: Induction of CYP1A2 mRNA expression in rat hepatic microsomes at 30 mg/kg, po QD for 7 days relative to control; assay type: ADME, organism-based, Liver; details: read-out: FC
Procedure, shortened: (§1)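 Male rats dosed orally once daily for 7 days. Hepatic mRNA measured by Taqman and expressed as fold induction versus control animals.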

Rattus norvegicus [3] = experiment: Induction of Ephx1 gene expression in po dosed rat hepatic microsomes administered po QD for 7 days; assay type: organism-based, Liver; details: 168 h
Procedure, shortened: (§2)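 Rats dosed orally once daily for 7 days at 30–300 mg/kg/day, depending on compound. Hepatic AhR-panel gene mRNA (Cyp1a, Nqo1, Ephx1) measured and expressed as fold induction versus control animals.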

Rattus norvegicus [4] = experiment: Induction of Nqo1 gene expression in po dosed rat hepatic microsomes administered po QD for 7 days; assay type: organism-based, Liver; details: 168 h; procedure, shortened: as §2
Rattus norvegicus [5] = experiment: Induction of Nqo1 gene expression in rat hepatic microsomes at 30 to 300 mg/kg, po QD for 7 days; assay type: organism-based, Liver; details: 168 h; procedure, shortened: as §2
Rattus norvegicus [6] = experiment: Induction of CYP1A2 gene expression in rat hepatic microsomes at 30 to 300 mg/kg, po QD for 7 days; assay type: ADME, organism-based, Liver; details: 168 h; procedure, shortened: as §2
CYP1A1 [7] = experiment: Induction of CYP1A1 gene expression in rat hepatic microsomes at 30 to 300 mg/kg, po QD for 7 days; assay type: ADME, organism-based, Liver; details: read-out: FC
Procedure, shortened: (§3)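 Rats received oral doses daily for 7 days: 30 and 100 mg/kg, or 30, 100 and 300 mg/kg, depending on compound. Hepatic CYP1A1 mRNA was expressed as fold induction versus control animals.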

Rattus norvegicus [8] = experiment: Induction of Ephx1 gene expression in rat hepatic microsomes at 30 to 300 mg/kg, po QD for 7 days; assay type: organism-based, Liver; details: 168 h; procedure, shortened: as §2
CYP1A2 [9] = biological target: T1, CYP1A2 (Homo sapiens, UniProt P05177); experiment: Induction of CYP1A2-mediated 7-ethoxyresorufin O-deethylase activity in human hepatocytes at 5 uM after 10 mins by fluorescence assay relative to control; assay type: ADME, cell-based, Hepatocyte; details: probe 7-ethoxyresorufin, read-out: FC
T1 sequence (P05177 whole entry): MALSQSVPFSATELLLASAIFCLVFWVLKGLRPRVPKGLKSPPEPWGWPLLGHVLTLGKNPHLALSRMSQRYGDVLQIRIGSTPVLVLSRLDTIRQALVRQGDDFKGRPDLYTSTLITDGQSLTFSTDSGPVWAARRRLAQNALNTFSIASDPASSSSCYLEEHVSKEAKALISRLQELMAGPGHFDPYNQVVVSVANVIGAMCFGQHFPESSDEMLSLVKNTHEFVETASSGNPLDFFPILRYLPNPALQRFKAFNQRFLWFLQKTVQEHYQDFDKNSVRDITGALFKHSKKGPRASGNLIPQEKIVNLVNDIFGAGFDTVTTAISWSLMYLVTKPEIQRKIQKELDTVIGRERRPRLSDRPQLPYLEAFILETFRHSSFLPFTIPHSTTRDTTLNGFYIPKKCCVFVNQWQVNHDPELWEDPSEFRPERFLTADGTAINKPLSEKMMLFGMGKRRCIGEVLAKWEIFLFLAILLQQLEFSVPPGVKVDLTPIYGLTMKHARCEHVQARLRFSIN
Procedure, shortened: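 Human hepatocytes were treated for 48 h (re-dosed at 24 h), washed, then incubated with 0.5 μM ethoxyresorufin in serum-free medium for 10 min at 37 °C. Resorufin fluorescence read at Ex 530/Em 590 nm. Rate in fluorescence units/min expressed as fold over solvent control.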

CYP1A2 [10] = experiment: Induction of CYP1A2 mRNA expression in rat hepatocytes at 10 uM by Taqman analysis relative to control; assay type: ADME, cell-based, Hepatocyte; details: read-out: FC
CYP1A1 [11] = experiment: Induction of CYP1A1 mRNA expression in rat hepatic microsomes at 30 mg/kg, po QD for 7 days relative to control; assay type: ADME, organism-based, Liver; details: read-out: FC; procedure, shortened: as §1
Rattus norvegicus [12] = experiment: Induction of CYP1A1 gene expression in po dosed rat hepatic microsomes administered po QD for 7 days; assay type: ADME, organism-based, Liver; details: 168 h; procedure, shortened: as §3
CYP1A1 [13] = experiment: Induction of CYP1A1 mRNA expression in rat hepatocytes at 10 uM by Taqman analysis relative to control; assay type: ADME, cell-based, Hepatocyte; details: read-out: FC
Rattus norvegicus [14] = experiment: Induction of CYP1A2 gene expression in po dosed rat hepatic microsomes administered po QD for 7 days; assay type: ADME, organism-based, Liver; details: 168 h; procedure, shortened: as §2
Cynomolgus monkey [15] = experiment: Induction of CYP1A1 gene expression in cynomolgus monkey liver at 30 mg/kg, po QD for 7 days by Taqman analysis; assay type: ADME, organism-based, Macaca fascicularis; details: in vivo, 168 h
Procedure, shortened: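 Cynomolgus monkeys were dosed orally at 30 mg/kg daily. Hepatic CYP1A1 mRNA from treated livers was measured by Taqman and compared with vehicle-control animals.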

Rattus norvegicus [16] = experiment: Induction of CYP1A2 gene expression in rat hepatic microsomes at 30 to 100 mg/kg, po QD for 7 days; assay type: ADME, organism-based, Liver; details: 168 h
[17] = Intrinsic clearance in cynomolgus monkey liver microsomes by LC-MS/MS analysis; assay type: ADME, Macaca fascicularis
Procedure, shortened: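 Liver microsomes were prepared from control and treated cynomolgus monkeys by differential centrifugation (10 000g, then 105 000g). Compound incubated at 37 °C in 50 mM potassium phosphate pH 7.4 with an NADPH-generating system. Samples taken at 0–30 min, quenched with solvent containing internal standard, and analysed by LC–MS/MS to derive intrinsic clearance.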

Rattus norvegicus [18] = experiment: Induction of Nqo1 gene expression in rat hepatic microsomes at 30 to 100 mg/kg, po QD for 7 days; assay type: organism-based, Liver; details: 168 h
Rattus norvegicus [19] = experiment: Induction of Ephx1 gene expression in rat hepatic microsomes at 30 to 100 mg/kg, po QD for 7 days; assay type: organism-based, Liver; details: 168 h
CYP1A1 [20] = experiment: Induction of CYP1A1 gene expression in rat hepatic microsomes at 30 to 100 mg/kg, po QD for 7 days; assay type: ADME, organism-based, Liver; details: read-out: FC
Cynomolgus monkey [21] = experiment: Induction of CYP1A2 gene expression in cynomolgus monkey liver at 30 mg/kg, po QD for 7 days by Taqman analysis; assay type: ADME, organism-based, Macaca fascicularis; details: in vivo, 168 h
Procedure, shortened: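 Cynomolgus monkeys dosed orally at 30 mg/kg daily for 7 days. Liver CYP1A2 mRNA measured by Taqman analysis in treated animals versus vehicle-control animals.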

Row | fold induction at 10 µM (CYP1A2 [1]) | fold induction at 168 h (CYP1A2 [2]) | Activity (Rattus norvegicus [3]) | Activity (Rattus norvegicus [4]) | fold induction at 168 h (CYP1A1 [7]) | fold induction at 10 min, 5 µM (CYP1A2 [9]) | fold induction at 10 µM (CYP1A2 [10]) | fold induction at 168 h (CYP1A1 [11]) | Activity (Rattus norvegicus [12]) | fold induction at 10 µM (CYP1A1 [13]) | Activity (Rattus norvegicus [14]) | Structure (SMILES) | Activity (Rattus norvegicus [5]) | Activity (Rattus norvegicus [6]) | Activity (Rattus norvegicus [8]) | other results
1 | 0.6 | 8 | Dose-dependent effect | Dose-dependent effect | 10000 | 1.1 | 3 | 75 | Dose-dependent effect | 5 | Dose-dependent effect | CC(C)Oc1ccc(-c2nc(-c3cccc4c3OCCN(CCCC(=O)O)C4)no2)cc1Cl | Toxic | Toxic | Toxic | 
2 |  | 2 | Dose-dependent effect | Dose-dependent effect | 10000 |  | 2 | 210 | Dose-dependent effect | 3 | Dose-dependent effect | CC(C)Oc1ccc(-c2nc(-c3ccc4c(c3)CCN(CCCC(=O)O)CC4)no2)cc1C#N | Toxic | Toxic | Toxic | 
3 | 45 | 2 | Dose-dependent effect | Dose-dependent effect |  | 7.7 | < 1 | 35 | Dose-dependent effect | < 1 | Dose-dependent effect | CC(C)Oc1ccc(-c2nc(-c3cccc4c3cnn4CCC(=O)O)no2)cc1Cl |  |  |  | Activity (Cynomolgus monkey [15]): Toxic; Activity (Rattus norvegicus [16]): Toxic; CLint scaled [17]: 11 mL/min/g; Activity (Rattus norvegicus [18]): Toxic; Activity (Rattus norvegicus [19]): Toxic; fold induction at 168 h (CYP1A1 [20]): 10000; Activity (Cynomolgus monkey [21]): Toxic
